A selection: hits, their analogues and other compounds. The true share with any hit is near 2.2%.
FGF22 binding-1: shifts melting point of recombinant human FGF22; Q9HCT0; recombinant FGF22 thermal shift, SYPRO orange fluorescence; percent of sucrose octasulfate shift, DMSO zero; activity (Tm shift, normalised), % at 9.99 µM; 340,000 tested, 1.5% active;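 active = mean Tm shift, scaled 0 neutral to 100 positive control, at about 1.3% or above, every replicate too, limit read from the data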
ERAP1 HTS inh: inhibitors of human ERAP1 aminopeptidase. Q9NZ08. recombinant ERAP1, Leu-AMC fluorescence, 60 min. inhibition, % at 10.7 µM. 340,000 tested, 0.15% active;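 active = mean replicate inhibition of at least 30%, or all replicates individually reaching that 30% level; inactive = mean below 30% and not every replicate reaching it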;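 also: 0% = neutral control wells and 100% = L-leucinethiol positive control wells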
FN deposit inh: fibronectin deposition inhibition; inhibition, % at 12.6 µM; AID 743247; AH1F fibroblasts, Alexa488-fibronectin deposition fluorescence, overnight; 350,000 tested, 0.086% active;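 active = mean inhibition across replicates of 30% or more, regardless of how many single replicates reach that level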;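 also: positive control wells lacked labelled fibronectin entirely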
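Test system: AH1F fibroblast monolayer depositing Alexa488-labelled fibronectin into matrix. Input: 10000 cells per well. Technique: fluorescence, ex 485 nm, em 525 nm. Buffer or medium: DMEM plus 2% serum, read in PBS. Timing: 1 h cell adhesion before compound, then overnight fibronectin incubation. Compound: single dose, pinned. Read-out basis: inhibition from reduced deposited-fibronectin fluorescence.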
SIRT5 inh: sirtuin-5 (human) deacylase inhibition | AID 652115 | Purified SirT5, succinyl-peptide AMC, trypsin-coupled fluorescence | 330,000 tested, 1.1% active | inhibition, % at 15 µM | Q9NXA8; in the data active = inhibition above about 15%
PGC1a acetyl inh: lowers PGC1a acetylation signal in U2OS cells; AlphaScreen anti-acetyl-lysine; with virally co-expressed GCN5 acetyltransferase; inhibition, % at 15.6 µM; 350,000 tested, 0.17% active;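 active = every replicate shows inhibition of at least 40%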;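 also: 0% = neutral control wells and 100% = positive control wells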
FGF22 binding-2: binders of human FGF22 by thermal shift | shares compounds with FGF22 binding-1 | 1,000 tested, 2% active | recombinant FGF22 thermal shift, SYPRO orange fluorescence | thermal shift activity, °C (ΔTm) at 38 µM | AID 720646;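 active = fitted rise in melting shift crosses a set limit at or below the top valid dose tested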
SYPRO no-protein: shows thermal shift signal without protein, FGF22 counter-screen; compound-only SYPRO orange thermal shift counter-screen, no protein; AC50, µM (series often up to 38 µM); 1,000 tested, 2% active; shares compounds with FGF22 binding-1; AID 743019;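 active = rising signal whose fitted curve reaches the 0.54 level within the top valid dose, showing a melting point, actives reach about 13 µM in these data; inactive = the rest, including activity in the opposite direction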; also: value is where the raw curve crosses a fixed level and not half-maximal
COX5a expr inh: C2C12 myotube COX5a expression inhibition; maximal activity, %; AID 743461; C2C12 myotubes PGC-1a adenovirus, COX5a qPCR; shares compounds with PGC1a acetyl inh; 45 tested, under 10 active;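 active = fitted dose curve reaching 40% activity at or below the highest valid dose tested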
AID743468: change in PGC-1a target gene PDK4 expression, dose response, C2C12 myotubes, RT-qPCR, cherry-pick. PGC-1a adenovirus, PDK4 mRNA qPCR. PDK4 expression increase, % at 19.5 µM. 45 tested, under 10 active. AID 743468. shares compounds with PGC1a acetyl inh;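 active = fitted curve reaching a 40% PDK4 expression rise at or below the top valid tested dose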
Active calls of the source: *.

Results for C/C=C/c1ccc([C@@H]2[C@H]3CN(C(=O)Cc4ccncc4)CCCCN3[C@H]2CO)cc1 ?
FGF22 binding-1: 1.3*; ERAP1 HTS inh: 1; SIRT5 inh: 1; PGC1a acetyl inh: 1; FGF22 binding-2: 0.039; SYPRO no-protein: inactive

Results for O=c1[nH]c2ccccc2n1C1CCN(C(c2cc3ccccc3o2)c2nnnn2Cc2ccccc2)CC1 (stereo not drawn) ?
FGF22 binding-1: 0; ERAP1 HTS inh: -7; FN deposit inh: 9; SIRT5 inh: 3; PGC1a acetyl inh: 49*; COX5a expr inh: 55; AID743468: -7

What do the screens show for `CCOC(=O)C(c1c(O)c2ccccc2oc1=O)c1c(O)c2ccccc2oc1=O`?
FGF22 binding-1: 1.8*; ERAP1 HTS inh: -2; FN deposit inh: 6; SIRT5 inh: 2; PGC1a acetyl inh: -20; FGF22 binding-2: 0.003; SYPRO no-protein: inactive

Results for COC(=O)[C@H]1[C@H](CO)[C@H]2Cn3c(ccc(-c4cccc(OC)c4)c3=O)[C@@H]1N2CC1CC1 ?
FGF22 binding-1: 0; ERAP1 HTS inh: -1; SIRT5 inh: -2

Results for CN1[C@@H]2c3cccc(=O)n3C[C@H]1[C@H](CO)[C@H]2C(=O)NCC1CC1 ?
FGF22 binding-1: 0; ERAP1 HTS inh: 4; FN deposit inh: 0; SIRT5 inh: 1

Screens as filed in PubChem.
